Hits are enriched below; roughly 1.9% of the tested compounds scored in any of these assays.
M4 antag: human M4 muscarinic receptor antagonists, primary screen, CHO cells, Fluo-8 calcium fluorescence | Muscarinic acetylcholine receptor M4 (Homo sapiens), P08173 | CHO-hM4 cells, ACh EC80 | inhibition, % at 3 µM | 0.73% of 360,000 active;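 active means inhibition above its plate's cutoff, the mean inhibition of sample wells plus 3 SD, cut at about 27% in these data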
Target sequence (P08173 whole entry, looked up): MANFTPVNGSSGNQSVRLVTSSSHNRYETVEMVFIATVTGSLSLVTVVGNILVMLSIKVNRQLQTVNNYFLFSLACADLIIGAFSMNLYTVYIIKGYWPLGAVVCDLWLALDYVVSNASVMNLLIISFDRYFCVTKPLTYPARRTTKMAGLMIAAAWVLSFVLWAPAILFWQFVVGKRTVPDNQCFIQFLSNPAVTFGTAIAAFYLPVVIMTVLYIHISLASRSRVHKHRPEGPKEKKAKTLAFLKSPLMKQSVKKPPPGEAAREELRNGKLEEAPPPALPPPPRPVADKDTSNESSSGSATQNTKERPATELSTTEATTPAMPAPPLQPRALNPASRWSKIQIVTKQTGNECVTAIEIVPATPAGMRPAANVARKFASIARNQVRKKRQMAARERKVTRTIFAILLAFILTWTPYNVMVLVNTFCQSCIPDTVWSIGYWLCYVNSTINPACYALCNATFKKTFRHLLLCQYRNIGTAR
CHRM4 agonist: human M4 muscarinic receptor agonists, primary screen, CHO-K1 cells, Fluo-8 calcium fluorescence | CHO-K1 hM4/Gqi5; vehicle 0%, full acetylcholine response 100% | activation, % at 3 µM | 0.14% of 360,000 active;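 active means activation above the run mean over all test wells plus 3 SD, cut at about 32% in these data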;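 further: peak over basal fluorescence ratio per well then scaled between controls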
CHRM5 PAM: human M5 muscarinic receptor positive allosteric modulators, primary screen, CHO-K1 cells, Fluo-8 calcium fluorescence; AID 624038, 2012; activation, % at 3 µM; CHO-K1 hM5, ACh EC20 PAM; 0% = ACh EC20, 100% = ACh EC100; 0.3% of 360,000 active;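 active means activation above the run cutoff, the mean activation of all test compounds plus 3 SD, cut at about 18% in these data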
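System: CHO-K1 cell line with stable human muscarinic M5 receptor expression | Also added: EC20 acetylcholine as agonist stimulus | Compound: One concentration, 3 µM final (nominal) | Timing: Fluo-8 loading 80 min at 37 °C plus 30 min room temperature | Measured by: Fluo-8 calcium dye fluorescence, kinetic read | Read-out basis: % activation, ACh-normalized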
CHRM5 antagonist: human M5 muscarinic receptor antagonists, primary screen, CHO cells, Fluo-8 calcium fluorescence. 0.59% of 360,000 active. inhibition, % at 3 µM. Muscarinic acetylcholine receptor M5 (Homo sapiens), P08912. AID 624040, 2012. CHO-hM5 cells, ACh EC80;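 active means inhibition above a per-plate cutoff, the mean of that plate's test compounds plus 3 SD, cut at about 27% in these data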
M5 ag: human M5 muscarinic receptor agonists, primary screen, CHO-K1 cells, Fluo-8 calcium fluorescence; Muscarinic acetylcholine receptor M5 (Homo sapiens), P08912; CHO-K1 hM5 cells; 0% DMSO wells, 100% maximal acetylcholine response; activation, % at 3 µM; 0.19% of 360,000 active;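 active means activation above the run's mean over test compounds plus 3 SD, cut at about 23% in these data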;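 further: signal is peak over basal fluorescence ratio across the kinetic read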
CHRM4 PAM: human M4 muscarinic receptor positive allosteric modulators, primary screen, CHO-K1 cells, Fluo-8 calcium fluorescence; CHO-K1 hM4/Gqi5, ACh EC20; 0% = ACh EC20, 100% = maximal ACh; activation, % at 3 µM; 0.4% of 360,000 active;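 active means activation above its plate's cutoff, the mean activation of sample wells plus 3 SD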
A number is an active result; – = inactive.

SMILES | M4 antag | CHRM4 agonist | CHRM5 PAM | CHRM5 antagonist | M5 ag | CHRM4 PAM
COC(=O)c1[nH]c2ccc(F)cc2c1NS(=O)(=O)c1ccc(F)c(C)c1 | 40 | – | – | – | – | –
COc1ccc(-n2c(-c3ccc(Br)cc3)c[n+]3c2CCc2ccccc2-3)cc1 | – | – | – | – | – | –
CCN(CC)S(=O)(=O)c1ccc(Cl)c(C(=O)Nc2ccc(Cl)cc2[N+](=O)[O-])c1 | – | – | – | 30.0 | – | –
CC(=O)OCc1c(C(F)(F)F)nn(C)c1Oc1ccccc1 | – | – | 19 | – | – | –
Cc1c2cnn(CC(=O)NCCCN3CCCCC3)c(=O)c2c(C)n1Cc1ccccc1 | – | – | – | – | – | –
O=C(NCc1ccco1)c1ccc2c(=O)n(Cc3ccco3)c(SCC(=O)N3CCCC3)nc2c1 | 42 | – | – | – | – | –
CCOC(=O)C1C(=O)C=C(/C=C/c2ccc(N(C)C)cc2)CC1c1ccccc1 (stereo unspecified) | – | – | – | – | 28.6 | –
O=C(CN1C(=O)NC2(CCOc3ccccc32)C1=O)NCCc1ccc(F)cc1 (stereo unspecified) | – | – | – | – | – | –
C[C@@H]1CCCCO[C@H](CN(C)C(=O)Nc2ccc(C(F)(F)F)cc2)[C@@H](C)CN([C@H](C)CO)C(=O)c2cc(NC(=O)c3ccncc3)ccc2O1 | – | – | – | – | – | –
CCOCCCNC(=O)c1ccc2c(c1)ncn2-c1ccccc1OC | – | – | – | – | – | –
O=C(CCC1CCCN(C2C3CC4CC(C3)CC2C4)C1)NCc1ccc(F)c(F)c1 (stereo unspecified) | 41 | – | – | – | – | –
Cc1cccc2c1NC(=O)/C2=C\C(=O)c1cccs1 | – | – | – | – | – | –
Cc1ccc(C)c(N2CCN(c3ccc4cc(S(=O)(=O)N5CCCCC5)ccc4n3)CC2)c1 | – | – | 18.4 | – | – | –
O=[N+]([O-])c1cccc(COc2ccc(CN3CCOCC3)cc2)c1 | – | – | – | – | – | –
CN(C)c1ccc(NC(=O)CN2CCC(NC(=O)C3CCCCC3)CC2)cc1 | – | – | – | – | – | –
CCN1/C(=C/c2ccc3cccc(C)c3[n+]2CC)Sc2ccccc21 | 30.7 | – | – | 27.2 | – | –
O=C(O)CSc1nc2ccccc2c(=O)[nH]1 | – | – | 24 | – | – | –
C(=C\c1ccccc1)/CN1CCN(C(c2ccccc2)c2nnnn2-c2ccc3c(c2)OCCO3)CC1 (stereo unspecified) | 32 | – | – | 75 | – | –
COc1ccccc1CNC(=O)CSc1nnc2c(n1)[nH]c1ccc(F)cc12 | – | – | – | – | – | –
O=C(NC(NNc1ccc([N+](=O)[O-])cc1)(C(F)(F)F)C(F)(F)F)c1ccc(Cl)cc1 | – | – | – | 27.2 | – | –
COC(=O)c1cccc(NC(=O)/C=C/c2ccc3c(c2)OCO3)c1 | – | – | – | – | – | –
O=c1[nH]c(C2CCN(S(=O)(=O)c3ccc4c(c3)OCCO4)CC2)nc2c1nnn2Cc1ccccc1 | 90 | – | – | – | – | –
Cc1n(Cc2ccccc2)c2cc([N+](=O)[O-])ccc2[n+]1Cc1ccccc1 | – | – | – | – | – | –
COc1cc(/C=C2/C(=N)N3C(=NC2=O)SN=C3S(C)(=O)=O)ccc1OS(=O)(=O)c1ccc(C)cc1 | – | – | – | – | – | –
Cc1ccc(-c2noc(C3CCCN(C(=O)c4c(F)cccc4F)C3)n2)cc1 (stereo unspecified) | – | – | – | – | – | –
COc1ccc(-n2nnnc2C(c2cccc(OC)c2OC)N2CCN(C/C=C/c3ccccc3)CC2)cc1 (stereo unspecified) | – | – | – | – | – | –

Bioassay records deposited in PubChem by The Scripps Research Institute Molecular Screening Center.
